According to ChEMBL document CHEMBL5649170, “Sustained microglial depletion with CSF1R inhibitor impairs parenchymal plaque development in an Alzheimer's disease model” (Nat Commun, 2019):
Active and inactive are the calls of the source. The rule behind the calls is not given here.

How the values were obtained:
Aurora kinase A = Aurora kinase A (Homo sapiens, UniProt O14965); assay: Inhibition of AURKA (unknown origin)
[1] = biological target: Eukaryotic elongation factor 2 kinase (Homo sapiens, UniProt O00418); assay: Inhibition of EEF2K (unknown origin)
Sequence of Eukaryotic elongation factor 2 kinase (O00418 whole entry): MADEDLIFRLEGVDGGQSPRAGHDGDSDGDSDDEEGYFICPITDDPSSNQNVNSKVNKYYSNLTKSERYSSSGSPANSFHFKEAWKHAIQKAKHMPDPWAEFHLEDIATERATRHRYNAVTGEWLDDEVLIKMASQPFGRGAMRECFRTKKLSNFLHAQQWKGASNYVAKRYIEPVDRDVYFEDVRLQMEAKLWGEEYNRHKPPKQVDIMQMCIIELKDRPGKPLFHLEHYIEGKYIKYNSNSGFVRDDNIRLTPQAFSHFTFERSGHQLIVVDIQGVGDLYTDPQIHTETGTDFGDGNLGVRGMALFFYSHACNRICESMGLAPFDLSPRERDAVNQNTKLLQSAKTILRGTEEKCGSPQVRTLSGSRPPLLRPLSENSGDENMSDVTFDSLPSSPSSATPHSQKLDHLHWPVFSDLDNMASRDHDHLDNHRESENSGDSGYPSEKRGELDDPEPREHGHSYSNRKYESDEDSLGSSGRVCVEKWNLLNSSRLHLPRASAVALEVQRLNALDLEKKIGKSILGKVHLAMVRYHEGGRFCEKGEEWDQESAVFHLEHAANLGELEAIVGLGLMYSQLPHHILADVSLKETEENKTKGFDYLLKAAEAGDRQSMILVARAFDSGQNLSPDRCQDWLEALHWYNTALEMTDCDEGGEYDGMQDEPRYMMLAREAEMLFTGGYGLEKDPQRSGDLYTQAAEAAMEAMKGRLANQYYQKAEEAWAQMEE

[2] = biological target: Glycogen synthase kinase-3 alpha (Homo sapiens, UniProt P49840); assay: Inhibition of GSK3A (unknown origin)
Sequence of Glycogen synthase kinase-3 alpha (P49840 whole entry): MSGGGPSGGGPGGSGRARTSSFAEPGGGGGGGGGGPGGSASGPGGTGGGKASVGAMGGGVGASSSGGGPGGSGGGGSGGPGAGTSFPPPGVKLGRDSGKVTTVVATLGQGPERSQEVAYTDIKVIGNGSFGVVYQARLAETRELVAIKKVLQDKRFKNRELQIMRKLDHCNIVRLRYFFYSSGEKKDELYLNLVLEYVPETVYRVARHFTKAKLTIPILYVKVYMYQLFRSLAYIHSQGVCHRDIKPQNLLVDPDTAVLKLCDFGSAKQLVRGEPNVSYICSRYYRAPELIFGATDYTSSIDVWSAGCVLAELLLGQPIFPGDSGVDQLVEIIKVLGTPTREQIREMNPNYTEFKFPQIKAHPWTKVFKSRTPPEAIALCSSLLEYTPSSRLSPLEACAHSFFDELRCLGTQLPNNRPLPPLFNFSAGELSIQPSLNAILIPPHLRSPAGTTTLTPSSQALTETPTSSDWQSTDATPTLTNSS

Insulin receptor = Insulin receptor (Homo sapiens, UniProt P06213); assay: Inhibition of INSR (unknown origin)
Sequence of Insulin receptor (P06213 28-758 limits assumed): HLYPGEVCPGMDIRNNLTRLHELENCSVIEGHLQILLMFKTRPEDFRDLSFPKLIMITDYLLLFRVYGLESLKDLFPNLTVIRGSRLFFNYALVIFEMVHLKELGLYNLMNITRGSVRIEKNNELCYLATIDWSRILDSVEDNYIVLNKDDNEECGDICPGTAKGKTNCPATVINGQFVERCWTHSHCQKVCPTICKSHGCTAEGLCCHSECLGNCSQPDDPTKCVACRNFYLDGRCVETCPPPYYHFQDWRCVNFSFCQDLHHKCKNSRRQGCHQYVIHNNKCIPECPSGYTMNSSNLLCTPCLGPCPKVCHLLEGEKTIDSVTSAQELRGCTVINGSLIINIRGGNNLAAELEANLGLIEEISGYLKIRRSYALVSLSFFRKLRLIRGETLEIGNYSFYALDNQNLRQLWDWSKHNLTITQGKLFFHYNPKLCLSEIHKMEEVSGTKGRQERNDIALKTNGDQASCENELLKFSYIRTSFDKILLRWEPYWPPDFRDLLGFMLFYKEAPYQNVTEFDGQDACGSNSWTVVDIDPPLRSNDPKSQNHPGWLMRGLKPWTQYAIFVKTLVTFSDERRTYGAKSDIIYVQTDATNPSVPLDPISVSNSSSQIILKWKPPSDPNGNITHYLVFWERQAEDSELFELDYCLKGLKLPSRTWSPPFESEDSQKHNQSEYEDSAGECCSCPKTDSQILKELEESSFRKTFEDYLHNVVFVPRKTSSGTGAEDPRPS
Sequence of Insulin receptor (P06213 763-1382 limits assumed): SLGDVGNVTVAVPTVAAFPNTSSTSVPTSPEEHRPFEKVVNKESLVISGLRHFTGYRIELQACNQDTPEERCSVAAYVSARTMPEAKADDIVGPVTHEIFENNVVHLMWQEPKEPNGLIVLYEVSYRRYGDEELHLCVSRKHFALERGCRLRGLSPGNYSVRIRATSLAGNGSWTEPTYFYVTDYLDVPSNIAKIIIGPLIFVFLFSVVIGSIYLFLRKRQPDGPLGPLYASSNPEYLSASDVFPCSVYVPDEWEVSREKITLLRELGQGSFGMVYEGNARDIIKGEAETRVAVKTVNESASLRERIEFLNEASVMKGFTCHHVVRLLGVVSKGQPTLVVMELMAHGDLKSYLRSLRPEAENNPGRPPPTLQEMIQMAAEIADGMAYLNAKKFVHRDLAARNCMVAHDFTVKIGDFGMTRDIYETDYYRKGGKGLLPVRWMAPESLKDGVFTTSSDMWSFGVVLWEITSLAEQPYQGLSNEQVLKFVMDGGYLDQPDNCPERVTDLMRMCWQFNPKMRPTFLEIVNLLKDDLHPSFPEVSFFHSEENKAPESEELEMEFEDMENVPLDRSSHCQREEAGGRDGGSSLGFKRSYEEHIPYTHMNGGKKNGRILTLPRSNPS

[3] = biological target: Protein kinase C alpha type (Homo sapiens, UniProt P17252); assay: Inhibition of PRKCA (unknown origin)
[4] = Half-life in monkey at 1.35 mg/kg, iv administered as single dose; assay type: ADME, organism-based, Macaca mulatta; settings: rhesus monkey, in vivo
[5] = AUC (0 to infinity) in male rat at 45 mg/kg, po administered as single dose via gavage; assay type: ADME, organism-based; settings: in vivo
Mus musculus [6] = assay: Antialzheimer activity in 5XFAD mouse assessed as amyloidbeta40 level in detergent insoluble cortex fraction measured per microgram protein at 1200 ppm administered as rodent chow starting from 1.5 months and measured after 7 months by ELISA (reference value: 615.15 to 39796 pg); assay type: functional; settings: route po, time 5.5 months, 4015 h
In short: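 PLX5622 at 1200 ppm in chow given to 5xFAD mice from 1.5 months to 4 or 7 months of age; cortex and thalamus homogenized in TPER (detergent-soluble), pellets re-homogenized in 70% formic acid and spun 100,000 g, 1 h, 4 °C (insoluble); protein by Bradford/Lowry; Aβ species measured by Meso Scale electrochemiluminescence immunoassay, normalized to protein; n = 7–8 per group at 7 months.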

Mus musculus [7] = assay: Antialzheimer activity in 5XFAD mouse assessed as microglial elimination in cortex at 1200 ppm administered as rodent chow for 10 weeks by Thio-S staining based confocal microscopic analysis relative to control; assay type: functional; settings: route po
In short: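 1.5-month-old 5xFAD mice fed 1200 ppm PLX5622 chow for 10 weeks; free-floating sections stained with Thio-S and immunolabeled for IBA1 (5% normal serum/0.2% Triton X-100 block, 60 min); confocal imaging of cortex and thalamus to assess remaining microglia.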

Mus musculus [8] = assay: Effect on APP processing pathway in wildtype mouse assessed as C83 protein signal intensity in cortex at 1200 ppm administered as rodent starting from 1.5 months and measured after 7 months (reference value: 2.769 to 56.642 %); assay type: functional; settings: route po, time 5.5 months, 4015 h
Mus musculus [9] = assay: Effect on APP processing pathway in 5XFAD mouse assessed as C83 protein signal intensity in cortex at 1200 ppm administered as rodent starting from 1.5 months and measured after 7 months (reference value: 37.776 to 172.037 %); assay type: functional; settings: route po, time 5.5 months, 4015 h
Mus musculus [10] = assay: Antialzheimer activity in 5XFAD mouse assessed as reduction in myeloid cell numbers in subiculum at 1200 ppm administered as rodent chow starting from 1.5 months and measured after 7 months by immunolabeling based confocal microscopic analysis relative to control; assay type: functional; parameters: scale not given: the % may be the effect or the level left; settings: route po, time 5.5 months, 4015 h
Mus musculus [11] = assay: Antialzheimer activity in 5XFAD mouse assessed as alteration in plaque morphology by measuring average plaque circularity in thalamus at 1200 ppm administered as rodent chow starting from 1.5 months and measured after 7 months by Thio-S labeling based confocal microscopic analysis (reference value: 0.257 to 0.365); assay type: functional; settings: route po, time 5.5 months, 4015 h
[12] = Effect on Cx3cr1 gene expression in 5XFAD mouse cortex at 1200 ppm administered as rodent chow starting from 1.5 months and measured after 7 months by RNA-Seq analysis (reference value: 15.803 to 19.787); assay type: functional; settings: route po, time 5.5 months, 4015 h
[13] = Effect on C1qa gene expression in wild type mouse cortex at 1200 ppm administered as rodent chow starting from 1.5 months and measured after 7 months by RNA-Seq analysis (reference value: 16.071 to 20.526 RPKM); assay type: functional; settings: route po, time 5.5 months, 4015 h
In short: (§1)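 WT and 5xFAD mice were treated with 1200 ppm PLX5622 chow or control chow from 1.5 to 7 months of age. Brains were microdissected into cortex, hippocampus and thalamus, and RNA was extracted from tissue powder. Whole-transcriptome RNA-Seq libraries were sequenced, with n = 4 per group per region (48 samples).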

[14] = Effect on C1qa gene expression in wild type mouse thalamus at 1200 ppm administered as rodent chow starting from 1.5 months and measured after 7 months by RNA-Seq analysis (reference value: 19.070 to 32.518); assay type: functional; settings: route po, time 5.5 months, 4015 h; in short: as §1
[15] = Effect on C1qa gene expression in 5XFAD mouse hippocampus at 1200 ppm administered as rodent chow starting from 1.5 months and measured after 7 months by RNA-Seq analysis (reference value: 61.868 to 70.581 RPKM); assay type: functional; settings: route po, time 5.5 months, 4015 h; in short: as §1
[16] = Effect on Ctsz gene expression in wild type mouse hippocampus at 1200 ppm administered as rodent chow starting from 1.5 months and measured after 7 months by RNA-Seq analysis (reference value: 13.821 to 22.84 RPKM); assay type: functional; settings: route po, time 5.5 months, 4015 h
[17] = Prevention of Scn1b gene downregulation in 5XFAD mouse hippocampus assessed as percent change in Reads Per kilo base per Million mapped reads at 1200 ppm administered as rodent chow starting from 1.5 months and measured after 7 months by RNA-Seq analysis (reference value: 53.15 to 80.717 %); assay type: functional; settings: route po, time 5.5 months, 4015 h
[18] = Prevention of Dusp5 gene downregulation in 5XFAD mouse hippocampus assessed as percent change in Reads Per kilo base per Million mapped reads at 1200 ppm administered as rodent chow starting from 1.5 months and measured after 7 months by RNA-Seq analysis (reference value: 41.082 to 74.744 %); assay type: functional; settings: route po, time 5.5 months, 4015 h
[19] = Prevention of Chrm3 gene downregulation in 5XFAD mouse hippocampus assessed as percent change in Reads Per kilo base per Million mapped reads at 1200 ppm administered as rodent chow starting from 1.5 months and measured after 7 months by RNA-Seq analysis (reference value: 46.176 to 86.158 %); assay type: functional; settings: route po, time 5.5 months, 4015 h
Mus musculus [20] = assay: Prevention of Trem2 gene upregulation in 5XFAD mouse hippocampus at 1200 ppm administered as rodent chow starting from 1.5 months and measured after 7 months by Nanostring analysis; assay type: functional, tissue-based; settings: route po, time 5.5 months

Sequence of Aurora kinase A (O14965 whole entry): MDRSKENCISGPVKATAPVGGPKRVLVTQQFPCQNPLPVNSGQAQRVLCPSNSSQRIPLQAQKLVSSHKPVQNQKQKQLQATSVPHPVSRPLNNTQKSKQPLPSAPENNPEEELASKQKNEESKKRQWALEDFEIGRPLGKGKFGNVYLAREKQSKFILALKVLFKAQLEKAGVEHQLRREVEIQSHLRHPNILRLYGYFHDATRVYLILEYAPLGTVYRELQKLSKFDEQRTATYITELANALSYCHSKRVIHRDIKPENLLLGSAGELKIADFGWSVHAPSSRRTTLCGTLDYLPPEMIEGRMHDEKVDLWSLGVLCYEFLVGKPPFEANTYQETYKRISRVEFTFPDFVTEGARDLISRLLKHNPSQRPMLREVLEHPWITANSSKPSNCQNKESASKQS

For `COc1ncc(F)cc1CNc1ccc(Cc2c[nH]c3ncc(C)cc23)c(F)n1` [PLX-5622], the IC50 (Aurora kinase A) was over 1000 nM, the IC50 [1] was over 1000 nM and the IC50 [2] was over 1000 nM. It also gave an IC50 (Insulin receptor) of over 1000 nM, an IC50 [3] of over 1000 nM and a half-life [4] of 2.2 h. The AUC(0-inf) [5] was 99600 ng·h/mL, the Activity (Mus musculus [6]) was 89.514 pg and the Activity (Mus musculus [7]) was over 99%. For the same compound, the Activity (Mus musculus [8]) was 9.38%, the Activity (Mus musculus [9]) was 70.442% and the Activity (Mus musculus [10]) was 77%. It also gave an Activity (Mus musculus [11]) of 0.175, an Activity [12] of 0.341 RPKM and an Activity [13] of 0 RPKM. The Activity [14] was 0 RPKM, the Activity [15] was 6.689 RPKM and the Activity [16] was 14.33 RPKM. It also gave an Activity [17] of 84.37%, an Activity [18] of 83.733% and an Activity [19] of 85.99%. For the same compound, the Activity (Mus musculus [20]) was “Active”.
